Shown are actives, neighbours in structure and some others; about 3.3% of the full set was active somewhere.
PglD DTNB: PglD (C. jejuni) enzyme inhibition | purified PglD enzyme, DTNB colorimetric CoA detection | inhibition, % at 12.5 µM | 0.098% of 360,000 active | AID 602405; in the data active means inhibition above about 16%, passing the limit was not always enough; inconclusive means no clear call, values can overlap the other calls
DENV2 CPE rescue: protects cells from dengue virus 2 cytopathic effect | DENV2-infected cells, cytopathic effect rescue, plate reader | CPE inhibition, % at 9.99 µM | 1.7% of 350,000 active | AID 651640; in the data active means CPE inhibition above about 20%, passing the limit was not always enough; inconclusive means no clear call, values can overlap the other calls; tested in BHK-21 cells
FGF22 binding: shifts melting point of recombinant human FGF22. AID 651658. recombinant FGF22 thermal shift, SYPRO orange fluorescence; percent of sucrose octasulfate shift, DMSO zero. 1.5% of 340,000 active. activity (Tm shift, normalised), % at 9.99 µM. Q9HCT0;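 active means mean Tm shift, scaled 0 neutral to 100 positive control, at about 1.3% or above, every replicate too, limit read from the data; inconclusive means no clear call, values can overlap the other calls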
Xi reactivation: activators of X-chromosome reactivation in mouse fibroblasts; 0.055% of 360,000 active; XiGFP mouse fibroblasts, % GFP-positive cells imaging, 3 d; cells co-treated with 5-aza-dC sensitizer; scaled so ellipticine positive control = 100%; activation, % at 7.58 µM;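 active means mean normalized replicate activation at least 10% and every replicate at or above 10%; inconclusive means only one of the two criteria met; inactive means mean below 10% and not all replicates reach 10%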
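Material: XiGFP fibroblasts, SV40-immortalized. Buffer or medium: DMEM plus 5-aza-dC sensitizer. Compound: single concentration per compound, delivered by pin transfer. Times: 3 days compound exposure. Controls: ellipticine 6 µM.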
Statin myotox sup: suppressors of simvastatin-induced myotoxicity in C2C12 myotubes; ATP luminescence, 48 h; scaled: DMSO 0, geranylgeraniol control 100; rescue of ATP level, % at 7.49 µM; 0.78% of 330,000 active;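 active means mean ATP rescue above about 67%, or every replicate alone reaching that limit, limit read from the data, passing the limit was not always enough; inconclusive means no clear call, values can overlap the other calls; inactive means mean under the limit and some replicate under it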;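 further: myotubes were challenged with 10 µM simvastatin during compound exposure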
E-selectin induc: E-selectin induction on HUVECs. P16581. HUVEC E-selectin immunofluorescence imaging; normalized: neutral wells 0, TNF-alpha wells 100. activation, % at 7.58 µM. 0.37% of 260,000 active;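 active means mean E-selectin-positive cell signal at least 10% of the positive control, reached in at least 60% of replicates, without over 20% cell loss; inconclusive means no rule given, readout overlaps actives, possibly toxicity-flagged; inactive means the rest, including those meeting only one limit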
Target sequence (P16581 whole entry, looked up): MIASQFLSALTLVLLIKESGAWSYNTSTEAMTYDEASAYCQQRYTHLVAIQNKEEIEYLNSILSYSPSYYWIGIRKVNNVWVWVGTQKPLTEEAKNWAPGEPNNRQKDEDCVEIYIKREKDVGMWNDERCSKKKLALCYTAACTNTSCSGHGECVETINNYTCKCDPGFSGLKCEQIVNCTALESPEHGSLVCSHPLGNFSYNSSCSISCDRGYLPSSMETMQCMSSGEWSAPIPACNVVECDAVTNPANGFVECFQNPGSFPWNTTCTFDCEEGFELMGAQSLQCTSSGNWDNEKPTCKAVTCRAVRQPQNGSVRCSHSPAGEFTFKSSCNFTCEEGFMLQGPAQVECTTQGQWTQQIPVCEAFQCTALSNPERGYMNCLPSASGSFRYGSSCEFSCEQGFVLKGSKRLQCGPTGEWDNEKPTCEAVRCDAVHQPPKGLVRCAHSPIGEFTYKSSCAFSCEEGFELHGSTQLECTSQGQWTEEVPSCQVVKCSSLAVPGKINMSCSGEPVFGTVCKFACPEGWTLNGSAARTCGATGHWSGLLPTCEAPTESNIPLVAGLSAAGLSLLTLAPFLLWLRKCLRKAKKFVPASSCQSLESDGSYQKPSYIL
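System: HUVEC / Compound: single concentration / Signal: immunofluorescence imaging / Read-out: percent E-selectin-positive cells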
A number is an active result; i = inactive; ? = inconclusive; nt = no result given.

SMILES	PglD DTNB	DENV2 CPE rescue	FGF22 binding	Xi reactivation	Statin myotox sup	E-selectin induc
C[C@H](CO)N1C[C@H](C)[C@@H](CN(C)C(=O)Nc2ccccc2)Oc2ccc(NC(=O)Nc3cccc4ccccc34)cc2CC1=O	i	i	i	i	i	i
O=C(C[C@H]1C[C@H](C(=O)N2CCCCC2)[C@@]2(CCc3ccccc3)c3[nH]c4ccc(Cl)cc4c3CCN2C1=O)NCc1cccc(C(F)(F)F)c1	i	i	34	i	i	i
CCNC(=O)[C@H]1[C@H](CO)[C@H]2Cn3c(ccc(-c4ccc(OC)cc4)c3=O)[C@@H]1N2CC	i	79	i	i	i	i
Cn1cnnc1SCC(=O)N1CCC(Cc2ccccc2)CC1	i	nt	nt	nt	99.4	nt
Cc1cc(C)c(NC(=O)Cn2nnc(C(=O)NCc3ccc4c(c3)OCO4)c2N)c(C)c1	i	nt	nt	nt	92.0	nt
CN(C)C(=O)C[C@@H]1CC[C@@H](NS(=O)(=O)c2ccccc2)[C@@H](CO)O1	i	i	i	i	i	i
C=CCNC(=O)COc1ccc(S(=O)(=O)N2CCCC2)cc1	nt	i	i	i	nt	nt
COc1ccc(CNS(=O)(=O)c2ccc3c(c2)CCN3C(=O)C2CCC2)cc1	i	i	i	i	113	i
C[C@@H]1CCCCO[C@@H](CN(C)S(=O)(=O)c2cn(C)cn2)[C@H](C)CN([C@H](C)CO)C(=O)c2cc(NC(=O)c3ccccc3)ccc2O1	i	i	i	i	nt	i
C/C(CC(=O)Nc1ccc2c(c1)OCCO2)=N\NC(=O)c1cccc(O)c1	i	i	i	i	i	nt
C/C=C/c1ccc([C@H]2[C@H](CO)N(C(C)=O)C23CN(C(=O)c2ccncc2)C3)cc1	nt	i	i	i	nt	i
O=C(C1CCC1)N1CC[C@@H]2[C@@H](CO)Nc3ccc(C#Cc4ccc(F)cc4)cc3[C@@H]21	nt	i	nt	i	nt	38
COc1ccc(NC(=O)Nc2ccc3c(c2)C(=O)N([C@@H](C)CO)C[C@H](C)[C@H](CN(C)Cc2ccc(C(=O)O)cc2)OCCCC[C@@H](C)O3)cc1	i	59	i	i	nt	i
CC(C)C1Cc2[nH]c(=S)[nH]c(=O)c2C(c2ccc(F)cc2)O1 (stereo not given)	i	32	i	i	i	nt
C[C@@H]1CN([C@H](C)CO)C(=O)c2cc(-c3ccc(F)cc3)cnc2O[C@H]1CN(C)C(=O)C1CCC1	i	i	i	i	i	i
O=C(N[C@@H]1CC[C@H](CCNC(=O)C2CCOCC2)O[C@@H]1CO)c1ccccn1	i	i	i	i	i	i
CCOc1ccc(N(CC(=O)NC2CCCC2)S(=O)(=O)c2c(C)[nH]c(=O)[nH]c2=O)cc1	i	53.8	i	i	i	i
Clc1ccc(CNc2ncnc3[nH]ncc23)cc1Cl	nt	i	i	i	i	i
O=C(NCC[C@@H]1CC[C@H](NC(=O)Nc2cc(F)ccc2F)[C@@H](CO)O1)Nc1ccc(F)cc1	i	i	i	i	i	i
O=C(OC(C(=O)NCc1ccccc1)c1ccco1)c1ccccc1 (stereo not given)	i	38.0	i	nt	nt	nt
CCCNC(=O)N1C[C@H](O)COC[C@H]2O[C@H](CC(=O)N3CCOCC3)CC[C@@H]21	i	i	i	i	i	i
N#Cc1nc(COc2ccccc2)oc1N1CCCC1	i	nt	nt	nt	i	nt
C[C@@H]1CN([C@H](C)CO)C(=O)c2cc(NC(=O)c3ccccc3)ccc2O[C@@H](C)CCCCO[C@@H]1CN(C)Cc1ccc(C(=O)O)cc1	i	115	i	i	nt	i
CCCc1nc(N)sc1C(=O)OCC	i	nt	nt	nt	i	nt
Cc1n[nH]c(=O)nc1N/N=C/c1ccco1	nt	nt	44	i	nt	nt
SMILES	PglD DTNB	DENV2 CPE rescue	FGF22 binding	Xi reactivation	Statin myotox sup	E-selectin induc
Cc1ccccc1NC(=O)CN1C(=O)CSc2ccccc21	i	i	i	i	i	i
O=C(C[C@H]1CC[C@H](NS(=O)(=O)c2cccc(F)c2)[C@H](CO)O1)N1CCCCC1	i	i	i	i	i	i
CN(C)S(=O)(=O)Oc1ccsc1C(=O)Nc1ccc(Br)cc1	nt	i	56.8	i	nt	nt
COc1ccc(S(=O)(=O)N(C)C[C@@H]2Oc3ccc(NC(=O)c4ccncc4)cc3C(=O)N([C@@H](C)CO)C[C@H]2C)cc1	i	i	i	i	i	i
C[C@H](CO)N1C[C@H](C)[C@H](CN(C)Cc2ccc3c(c2)OCO3)Oc2ccc(NC(=O)Cn3cnnn3)cc2C1=O	i	i	i	i	i	39
CCCCn1nc(NC(=O)CC(C)C)c2cc3cc(OC)ccc3nc21	i	i	i	i	i	55.6
COc1ccc(NC(=O)Nc2ccc3c(c2)C(=O)N([C@H](C)CO)C[C@@H](C)[C@H](CN(C)Cc2ccc4c(c2)OCO4)OCCCC[C@@H](C)O3)cc1	i	24	i	i	nt	i
CCOC(=O)c1nn(-c2ccccc2)cc1O	i	i	i	i	i	i
Cc1noc(C)c1S(=O)(=O)N(C)C[C@H]1OCCCC[C@@H](C)Oc2ccc(NC(=O)Nc3ccc(C(F)(F)F)cc3)cc2C(=O)N([C@@H](C)CO)C[C@@H]1C	i	i	i	i	nt	i
CCCC(=O)N1CC2(CCN(C(C)=O)CC2)c2c(n(C)c3cc(OC)ccc23)[C@@H]1CO	nt	i	i	i	nt	i
COc1ccc(-c2nc(C)c(C(C)=O)n2O)cc1OC	i	nt	nt	nt	i	nt
C[C@H]1CN([C@@H](C)CO)C(=O)Cc2cc(NC(=O)Nc3ccc4c(c3)OCO4)ccc2O[C@@H]1CN(C)S(C)(=O)=O	nt	26.1	nt	i	nt	i
C[C@H](CO)N1C[C@H](C)[C@@H](CN(C)S(C)(=O)=O)Oc2ccc(NC(=O)C3CCCCC3)cc2C1=O	i	i	i	i	i	i
Cc1noc(C)c1COc1ccc(C(=O)OCC(=O)NCCN2C(=O)CSC2=O)cc1	nt	nt	43.5	i	i	i
C[C@@H]1CN([C@H](C)CO)C(=O)c2cc(NC(=O)C3CC3)ccc2O[C@H]1CN(C)CC1CCCCC1	i	i	i	i	i	i
